# What was measured:
# Dipeptidyl peptidase 8 = Dipeptidyl peptidase 8 (Homo sapiens, UniProt Q6V1X1); assay: Inhibition of human DPP8
# Dipeptidyl peptidase 9 = Dipeptidyl peptidase 9 (Homo sapiens, UniProt Q86TI2); assay: Inhibition of human DPP9
# [1] = Half life in rat liver microsome; assay type: ADME; settings: liver microsomes
# Summary of the method: (§1)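 Stability on incubation with rat or human liver microsomes, expressed as half-life.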
# [2] = Oral bioavailability in Sprague-Dawley rat at 5 mg/kg, po; assay type: ADME, organism-based; settings: in vivo
# Summary of the method: (§2)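 Pharmacokinetics in rat dosed at 5 mg/kg and in dog and monkey dosed at 2.5 mg/kg. Cmax, t1/2 (terminal) and AUC were taken from oral dosing. F is oral bioavailability. Vss is volume of distribution at steady state.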
# Cytochrome P450 2D6 = Cytochrome P450 2D6 (Homo sapiens, UniProt P10635); assay: Inhibition of CYP2D6; assay type: ADME
# Chain of Cytochrome P450 2D6 (P10635 whole entry): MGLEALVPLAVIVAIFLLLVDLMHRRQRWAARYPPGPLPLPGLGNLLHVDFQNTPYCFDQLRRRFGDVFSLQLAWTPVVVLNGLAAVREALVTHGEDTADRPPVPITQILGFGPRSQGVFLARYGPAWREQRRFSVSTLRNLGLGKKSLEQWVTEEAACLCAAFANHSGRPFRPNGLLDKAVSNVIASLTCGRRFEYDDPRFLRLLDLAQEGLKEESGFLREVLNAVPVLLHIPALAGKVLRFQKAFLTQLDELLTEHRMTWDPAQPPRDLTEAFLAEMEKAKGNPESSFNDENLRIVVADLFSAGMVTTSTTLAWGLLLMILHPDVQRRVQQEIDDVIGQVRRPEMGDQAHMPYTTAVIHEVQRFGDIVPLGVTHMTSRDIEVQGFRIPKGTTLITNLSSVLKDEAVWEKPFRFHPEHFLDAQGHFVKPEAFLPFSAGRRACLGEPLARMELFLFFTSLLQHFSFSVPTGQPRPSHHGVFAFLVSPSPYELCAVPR
# [3] = Cmax in Sprague-Dawley rat at 5 mg/kg, po; assay type: ADME, organism-based; parameters: dose 5 mg/kg, route oral; settings: in vivo; summary of the method: as §2
# Prolyl endopeptidase FAP = biological target: T1, Prolyl endopeptidase FAP (Homo sapiens, UniProt Q12884); assay: Inhibition of human FAPalpha
# T1 sequence (Q12884 whole entry): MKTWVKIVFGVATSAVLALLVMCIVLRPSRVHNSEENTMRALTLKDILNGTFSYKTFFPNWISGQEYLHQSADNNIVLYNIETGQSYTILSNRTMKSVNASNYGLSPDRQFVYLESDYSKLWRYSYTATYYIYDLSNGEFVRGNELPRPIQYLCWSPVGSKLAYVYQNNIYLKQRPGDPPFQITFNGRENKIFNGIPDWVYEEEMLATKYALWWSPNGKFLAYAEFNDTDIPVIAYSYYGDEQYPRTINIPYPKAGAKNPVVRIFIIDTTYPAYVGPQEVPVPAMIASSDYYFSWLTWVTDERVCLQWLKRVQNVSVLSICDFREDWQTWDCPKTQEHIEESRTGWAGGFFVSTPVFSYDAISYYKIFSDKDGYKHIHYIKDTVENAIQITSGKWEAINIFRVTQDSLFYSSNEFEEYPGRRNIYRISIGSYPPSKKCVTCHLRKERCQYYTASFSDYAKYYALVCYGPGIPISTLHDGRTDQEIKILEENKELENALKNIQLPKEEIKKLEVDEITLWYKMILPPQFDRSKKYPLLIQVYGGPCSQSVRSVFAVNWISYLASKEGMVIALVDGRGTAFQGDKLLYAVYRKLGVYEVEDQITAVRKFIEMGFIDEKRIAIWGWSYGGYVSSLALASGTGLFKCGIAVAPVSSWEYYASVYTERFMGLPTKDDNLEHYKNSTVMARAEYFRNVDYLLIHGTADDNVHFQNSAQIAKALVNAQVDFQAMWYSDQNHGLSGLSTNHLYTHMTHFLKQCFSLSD
# Rattus norvegicus [4] = assay: AUC in Sprague-Dawley rat at 5 mg/kg, po; assay type: ADME, organism-based, Plasma; parameters: dose 5 mg/kg, route oral; settings: in vivo; summary of the method: as §2
# Cytochrome P450 3A4 = Cytochrome P450 3A4 (Homo sapiens, UniProt P08684); assay: Inhibition of CYP3A4; assay type: ADME
# Chain of Cytochrome P450 3A4 (P08684 whole entry): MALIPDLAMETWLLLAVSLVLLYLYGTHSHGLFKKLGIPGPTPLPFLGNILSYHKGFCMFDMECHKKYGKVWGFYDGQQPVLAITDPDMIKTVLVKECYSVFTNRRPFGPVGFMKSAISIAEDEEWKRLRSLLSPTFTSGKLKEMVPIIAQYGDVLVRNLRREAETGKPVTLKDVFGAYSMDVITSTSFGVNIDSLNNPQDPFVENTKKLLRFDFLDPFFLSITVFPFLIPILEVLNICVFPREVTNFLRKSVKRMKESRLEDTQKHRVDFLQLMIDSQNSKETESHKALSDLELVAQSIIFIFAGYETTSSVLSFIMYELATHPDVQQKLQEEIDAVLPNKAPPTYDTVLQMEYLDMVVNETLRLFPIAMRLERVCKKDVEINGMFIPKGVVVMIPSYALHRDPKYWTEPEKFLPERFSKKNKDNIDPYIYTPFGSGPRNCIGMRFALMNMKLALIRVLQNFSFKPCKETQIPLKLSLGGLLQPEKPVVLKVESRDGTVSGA
# [5] = Plasma clearance in Sprague-Dawley rat at 5 mg/kg, po; assay type: ADME, organism-based; parameters: dose 5 mg/kg, route oral; summary of the method: as §2
# [6] = Half life in Sprague-Dawley rat at 5 mg/kg, po; assay type: ADME, organism-based; parameters: dose 5 mg/kg, route oral; settings: in vivo; summary of the method: as §2
# [7] = Half life in human liver microsome; assay type: ADME; settings: liver microsomes; summary of the method: as §1
# Prolyl endopeptidase = biological target: T2, Prolyl endopeptidase (Homo sapiens, UniProt P48147); assay: Inhibition of human POP
# T2 sequence (P48147 whole entry): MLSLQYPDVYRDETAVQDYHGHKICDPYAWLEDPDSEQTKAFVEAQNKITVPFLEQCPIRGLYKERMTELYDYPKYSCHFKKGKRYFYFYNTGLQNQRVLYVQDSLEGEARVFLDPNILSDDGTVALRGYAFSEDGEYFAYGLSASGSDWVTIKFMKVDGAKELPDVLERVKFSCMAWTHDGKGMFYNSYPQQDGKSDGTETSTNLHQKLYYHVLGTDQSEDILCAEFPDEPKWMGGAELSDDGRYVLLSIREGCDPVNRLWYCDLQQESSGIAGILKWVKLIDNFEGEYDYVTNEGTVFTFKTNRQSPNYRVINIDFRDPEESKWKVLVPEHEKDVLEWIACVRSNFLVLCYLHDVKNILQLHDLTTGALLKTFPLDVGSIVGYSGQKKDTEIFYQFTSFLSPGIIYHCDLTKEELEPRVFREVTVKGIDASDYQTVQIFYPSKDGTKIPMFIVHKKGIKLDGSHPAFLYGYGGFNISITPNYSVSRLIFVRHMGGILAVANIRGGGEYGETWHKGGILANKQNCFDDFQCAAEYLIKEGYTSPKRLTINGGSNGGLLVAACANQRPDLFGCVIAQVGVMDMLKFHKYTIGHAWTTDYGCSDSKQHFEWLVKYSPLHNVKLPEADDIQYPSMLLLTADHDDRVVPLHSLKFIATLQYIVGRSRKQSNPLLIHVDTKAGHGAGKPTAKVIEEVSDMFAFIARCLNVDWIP
# Rattus norvegicus [8] = assay: Volume of distribution at steady state in Sprague-Dawley rat at 5 mg/kg, po; assay type: ADME, organism-based; parameters: dose 5 mg/kg, route oral; settings: in vivo; summary of the method: as §2
# Dipeptidyl peptidase 4 [9] = biological target: T3, Dipeptidyl peptidase 4 (Homo sapiens, UniProt P27487); assay: Inhibition of human DPP4 in presence of rat plasma protein; assay type: cell-free
# T3 sequence (P27487 whole entry): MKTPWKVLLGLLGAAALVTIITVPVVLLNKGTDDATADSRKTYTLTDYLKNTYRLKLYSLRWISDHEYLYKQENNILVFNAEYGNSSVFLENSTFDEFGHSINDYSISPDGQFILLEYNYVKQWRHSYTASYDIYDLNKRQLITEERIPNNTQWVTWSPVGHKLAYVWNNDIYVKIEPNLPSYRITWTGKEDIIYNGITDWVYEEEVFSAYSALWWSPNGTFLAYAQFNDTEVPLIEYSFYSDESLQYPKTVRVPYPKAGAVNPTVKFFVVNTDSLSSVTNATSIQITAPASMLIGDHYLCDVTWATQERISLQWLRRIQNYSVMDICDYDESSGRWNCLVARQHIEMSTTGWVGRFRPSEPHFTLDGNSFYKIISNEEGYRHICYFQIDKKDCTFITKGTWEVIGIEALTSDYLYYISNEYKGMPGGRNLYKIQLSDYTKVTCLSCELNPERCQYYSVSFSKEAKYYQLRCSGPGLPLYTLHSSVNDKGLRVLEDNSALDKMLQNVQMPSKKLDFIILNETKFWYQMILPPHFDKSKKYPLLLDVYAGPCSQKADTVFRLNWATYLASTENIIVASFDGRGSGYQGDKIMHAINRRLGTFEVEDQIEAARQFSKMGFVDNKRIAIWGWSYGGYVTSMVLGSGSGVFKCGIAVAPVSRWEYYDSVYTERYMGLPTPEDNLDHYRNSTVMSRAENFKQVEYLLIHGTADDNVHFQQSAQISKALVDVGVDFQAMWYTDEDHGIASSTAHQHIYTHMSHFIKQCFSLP
# Cytochrome P450 2C9 = Cytochrome P450 2C9 (Homo sapiens, UniProt P11712); assay: Inhibition of CYP2C9; assay type: ADME
# Chain of Cytochrome P450 2C9 (P11712 whole entry): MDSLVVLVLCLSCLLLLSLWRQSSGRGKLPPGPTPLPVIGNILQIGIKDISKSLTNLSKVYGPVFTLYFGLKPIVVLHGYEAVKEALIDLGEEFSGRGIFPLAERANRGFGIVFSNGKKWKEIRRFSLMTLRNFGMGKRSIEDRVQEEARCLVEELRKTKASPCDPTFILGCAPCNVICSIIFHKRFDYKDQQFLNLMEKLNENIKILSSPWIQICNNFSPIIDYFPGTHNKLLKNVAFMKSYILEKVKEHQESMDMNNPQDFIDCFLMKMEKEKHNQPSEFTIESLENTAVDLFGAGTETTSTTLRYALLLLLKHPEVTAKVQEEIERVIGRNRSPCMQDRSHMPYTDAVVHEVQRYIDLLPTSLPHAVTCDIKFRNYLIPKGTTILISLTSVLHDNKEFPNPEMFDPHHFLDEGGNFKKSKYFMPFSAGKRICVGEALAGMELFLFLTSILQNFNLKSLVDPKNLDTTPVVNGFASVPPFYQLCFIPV
# Dipeptidyl peptidase 4 [10] = biological target: T3, Dipeptidyl peptidase 4; assay: Inhibition of human DPP4 by tight binding assay
# [11] = Oral bioavailability in dog at 2.5 mg/kg, po; assay type: ADME, organism-based, Canis lupus familiaris; settings: in vivo; summary of the method: as §2
# [12] = Plasma concentration in ZDF rat at 1 mg/kg after 240 mins; assay type: ADME, organism-based; parameters: dose 1 mg/kg
# Summary of the method: (§3)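 Female ZDF rats, 10 weeks old, fasted overnight and dosed orally at 1 mg/kg four hours before feeding (t = 0). Plasma drug concentration and the matching plasma DPP4 inhibition were determined at t = 0 and t = 240 min.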
# Rattus norvegicus [13] = assay: Reduction of glucose level in ZDF rat at 3 mg/kg, po […]; assay type: functional; parameters: scale not given: the % may be the effect or the level left
# Summary of the method: (§4)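 Female Zucker diabetic fatty rats, 10 weeks old, fasted overnight (n = 10/group). They were dosed orally with vehicle or inhibitor at 0.3, 1 or 3 mg/kg at t = −240 min and allowed to feed at t = 0. Blood glucose lowering was measured relative to vehicle.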
# [14] = Plasma clearance in dog at 2.5 mg/kg, po; assay type: ADME, organism-based, Canis lupus familiaris; parameters: dose 2.5 mg/kg, route oral; summary of the method: as §2
# [15] = Cmax in dog at 2.5 mg/kg, po; assay type: ADME, organism-based, Canis lupus familiaris; parameters: dose 2.5 mg/kg, route oral; settings: in vivo; summary of the method: as §2
# Canis familiaris = assay: AUC in dog at 2.5 mg/kg, po; assay type: ADME, organism-based, Canis lupus familiaris, Plasma; parameters: dose 2.5 mg/kg, route oral; settings: in vivo; summary of the method: as §2
# [16] = Half life in dog at 2.5 mg/kg, po; assay type: ADME, organism-based, Canis lupus familiaris; parameters: dose 2.5 mg/kg, route oral; settings: in vivo; summary of the method: as §2
# Rattus norvegicus [17] = assay: Inhibition of DPP4 in ZDF rat at 1 mg/kg after 240 mins; assay type: functional; settings: 4 h; summary of the method: as §3
# Rattus norvegicus [18] = assay: Reduction of glucose level in ZDF rat at 1 mg/kg, po […]; assay type: functional; parameters: scale not given: the % may be the effect or the level left; summary of the method: as §4
# Rattus norvegicus [19] = assay: Reduction of glucose level in ZDF rat at 0.3 mg/kg, po by […]; assay type: functional; parameters: scale not given: the % may be the effect or the level left; summary of the method: as §4
# Chain of Dipeptidyl peptidase 9 (Q86TI2 whole entry): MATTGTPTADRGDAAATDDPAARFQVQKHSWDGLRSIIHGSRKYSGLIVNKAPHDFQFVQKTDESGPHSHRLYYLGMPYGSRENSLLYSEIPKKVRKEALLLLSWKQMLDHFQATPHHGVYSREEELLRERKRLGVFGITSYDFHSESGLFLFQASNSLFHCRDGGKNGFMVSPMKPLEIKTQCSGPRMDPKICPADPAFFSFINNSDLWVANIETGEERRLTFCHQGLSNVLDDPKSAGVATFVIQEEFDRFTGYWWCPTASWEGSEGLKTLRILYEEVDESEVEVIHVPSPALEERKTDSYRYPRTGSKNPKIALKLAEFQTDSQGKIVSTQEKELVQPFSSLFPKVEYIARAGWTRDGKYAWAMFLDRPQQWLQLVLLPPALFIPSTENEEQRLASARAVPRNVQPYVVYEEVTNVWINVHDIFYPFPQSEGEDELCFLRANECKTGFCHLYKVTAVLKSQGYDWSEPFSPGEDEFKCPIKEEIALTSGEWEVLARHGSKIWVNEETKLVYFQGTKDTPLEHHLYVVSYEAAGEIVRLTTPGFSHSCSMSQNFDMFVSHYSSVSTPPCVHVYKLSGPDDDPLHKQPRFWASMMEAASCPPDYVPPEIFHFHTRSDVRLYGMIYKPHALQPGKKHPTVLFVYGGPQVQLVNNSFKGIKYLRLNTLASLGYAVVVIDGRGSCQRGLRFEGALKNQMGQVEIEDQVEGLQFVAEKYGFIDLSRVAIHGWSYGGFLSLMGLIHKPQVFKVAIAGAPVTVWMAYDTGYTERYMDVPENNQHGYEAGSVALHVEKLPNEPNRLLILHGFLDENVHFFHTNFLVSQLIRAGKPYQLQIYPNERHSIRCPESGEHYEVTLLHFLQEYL
# Chain of Dipeptidyl peptidase 8 (Q6V1X1 whole entry): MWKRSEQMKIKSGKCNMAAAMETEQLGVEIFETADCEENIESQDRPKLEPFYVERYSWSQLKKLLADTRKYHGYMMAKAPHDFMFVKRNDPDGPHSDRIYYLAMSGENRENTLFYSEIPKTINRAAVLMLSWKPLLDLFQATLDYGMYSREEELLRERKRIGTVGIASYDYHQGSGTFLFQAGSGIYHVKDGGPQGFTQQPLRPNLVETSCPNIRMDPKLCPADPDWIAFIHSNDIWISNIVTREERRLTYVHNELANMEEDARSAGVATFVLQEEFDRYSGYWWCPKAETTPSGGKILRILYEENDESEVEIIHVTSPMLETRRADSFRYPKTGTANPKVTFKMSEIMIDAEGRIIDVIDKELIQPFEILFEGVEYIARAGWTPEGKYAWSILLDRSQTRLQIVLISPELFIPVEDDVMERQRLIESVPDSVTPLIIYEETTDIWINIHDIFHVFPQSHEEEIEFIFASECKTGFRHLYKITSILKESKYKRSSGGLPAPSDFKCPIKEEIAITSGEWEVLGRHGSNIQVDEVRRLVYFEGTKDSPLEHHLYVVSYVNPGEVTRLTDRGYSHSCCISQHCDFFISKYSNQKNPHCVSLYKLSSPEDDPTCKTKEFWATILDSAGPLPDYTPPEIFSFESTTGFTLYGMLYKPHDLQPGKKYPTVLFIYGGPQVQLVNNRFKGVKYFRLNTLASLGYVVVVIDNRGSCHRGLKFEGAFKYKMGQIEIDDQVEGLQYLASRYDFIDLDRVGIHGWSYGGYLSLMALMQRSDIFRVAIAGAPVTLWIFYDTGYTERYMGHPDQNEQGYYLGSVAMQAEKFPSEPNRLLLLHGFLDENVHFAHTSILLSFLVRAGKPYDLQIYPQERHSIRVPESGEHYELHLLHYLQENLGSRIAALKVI
smiles,measurement,setting,value
NC1CN(c2cc(-c3cccc(C(=O)O)c3)ncn2)CC1c1cc(F)c(F)cc1F (centres undefined),Ki,Dipeptidyl peptidase 8,> 3 µM
same,Ki,Dipeptidyl peptidase 9,> 3 µM
same,half-life,[1],> 3 h
same,bioavailability,[2],18%
same,IC50,Cytochrome P450 2D6,> 10 µM
same,Cmax,[3],176 ng/mL
same,Ki,Prolyl endopeptidase FAP,> 30 µM
same,AUC,Rattus norvegicus [4],652 ng·h/mL
same,IC50,Cytochrome P450 3A4,> 10 µM
same,CL/F,[5],18.3 mL/min/kg
same,half-life,[6],6.8 h
same,half-life,[7],> 3 h
same,Ki,Prolyl endopeptidase,> 30 µM
same,Vdss,Rattus norvegicus [8],1.78 L/kg
NC1CN(c2cc(-c3ccc(C(=O)O)cc3)ncn2)CC1c1cc(F)c(F)cc1F (centres undefined),half-life,[1],> 3 h
same,half-life,[7],> 3 h
CN(C)C(=O)c1cccc(-c2cc(N3CC(N)C(c4cc(F)c(F)cc4F)C3)ncn2)c1 (centres undefined),half-life,[1],> 3 h
same,bioavailability,[2],42%
same,Cmax,[3],1270 ng/mL
same,AUC,Rattus norvegicus [4],3140 ng·h/mL
same,CL/F,[5],12.2 mL/min/kg
same,half-life,[6],3.5 h
same,half-life,[7],> 3 h
same,Vdss,Rattus norvegicus [8],1.77 L/kg
NC1CN(c2cc(-c3cccc(S(=O)(=O)N4CCOCC4)c3)ncn2)CC1c1cc(F)c(F)cc1F (centres undefined),half-life,[1],> 3 h
same,bioavailability,[2],21%
same,IC50,Cytochrome P450 2D6,> 10 µM
same,Cmax,[3],347 ng/mL
same,Ki,Prolyl endopeptidase FAP,> 30 µM
same,AUC,Rattus norvegicus [4],515 ng·h/mL
same,IC50,Cytochrome P450 3A4,> 10 µM
same,CL/F,[5],34.8 mL/min/kg
same,Ki,Dipeptidyl peptidase 4 [9],0.0017 µM
same,half-life,[6],1.1 h
same,IC50,Cytochrome P450 2C9,> 10 µM
same,half-life,[7],> 3 h
same,Ki,Prolyl endopeptidase,> 30 µM
same,Ki,Dipeptidyl peptidase 4 [10],0.0032 µM
same,Vdss,Rattus norvegicus [8],1.84 L/kg
CS(=O)(=O)c1cc(F)cc(-c2cc(N3CC(N)C(c4cc(F)c(F)cc4F)C3)ncn2)c1 (centres undefined),half-life,[1],> 3 h
same,half-life,[7],> 3 h
CS(=O)(=O)c1cccc(-c2ncnc(N3CC(N)C(c4cc(F)c(F)cc4F)C3)n2)c1 (centres undefined),bioavailability,[11],100%
same,concentration at 4 h,[12],373 ng/mL
same,Activity,Rattus norvegicus [13],-37%
same,CL/F,[14],3.5 mL/min/kg
same,Cmax,[15],691 ng/mL
same,AUC,Canis familiaris,12200 ng·h/mL
same,half-life,[1],> 3 h
same,half-life,[16],14.9 h
same,bioavailability,[2],74%
same,inhibition in vivo at 1 mg/kg,Rattus norvegicus [17],> 98%
same,IC50,Cytochrome P450 2D6,> 10 µM
same,Cmax,[3],1970 ng/mL
same,Ki,Prolyl endopeptidase FAP,> 30 µM
same,AUC,Rattus norvegicus [4],24400 ng·h/mL
same,IC50,Cytochrome P450 3A4,> 10 µM
same,CL/F,[5],2.5 mL/min/kg
same,half-life,[6],5.5 h
same,IC50,Cytochrome P450 2C9,> 10 µM
same,half-life,[7],> 3 h
same,Ki,Prolyl endopeptidase,> 30 µM
same,Vdss,Rattus norvegicus [8],1.15 L/kg
same,Activity,Rattus norvegicus [18],-39%
same,Activity,Rattus norvegicus [19],-32%
NC1CN(c2cc(-c3ccccc3)ncn2)CC1c1cc(F)c(F)cc1F (centres undefined),half-life,[1],> 3 h
same,half-life,[7],> 3 h
NC1CN(Cc2ccccc2)CC1c1ccc(Cl)cc1Cl (centres undefined),half-life,[1],> 3 h
same,half-life,[7],> 3 h
CS(=O)(=O)c1cccc(-c2cc(N3CC(N)C(c4cc(F)c(F)cc4F)C3)ncn2)c1 (centres undefined),half-life,[1],> 3 h
same,bioavailability,[2],110%
same,Cmax,[3],1810 ng/mL
same,Ki,Prolyl endopeptidase FAP,> 30 µM
same,AUC,Rattus norvegicus [4],22000 ng·h/mL
same,CL/F,[5],4.33 mL/min/kg
same,half-life,[6],3.8 h
same,half-life,[7],> 3 h
same,Ki,Prolyl endopeptidase,> 30 µM
same,Vdss,Rattus norvegicus [8],1.44 L/kg
Cl.NC1CN(c2cc(-c3ccsc3)ncn2)CC1c1cc(F)c(F)cc1F (centres undefined),half-life,[1],> 3 h
same,IC50,Cytochrome P450 2D6,1.1 µM
same,half-life,[7],> 3 h
NC1CN(c2ccccn2)CC1c1ccc(Cl)cc1Cl (racemic),half-life,[1],> 3 h
same,half-life,[7],> 3 h
NC1CN(c2ncccn2)CC1c1ccc(Cl)cc1Cl (racemic),half-life,[1],> 3 h
same,half-life,[7],> 3 h
COc1ccc(-c2cnc(N3CC(N)C(c4ccc(Cl)cc4Cl)C3)nc2)cc1 (racemic),half-life,[1],> 3 h
same,half-life,[7],> 3 h
Cc1ccc(S(=O)(=O)N2CC(N)C(c3ccc(Cl)cc3Cl)C2)cc1 (racemic),half-life,[1],> 3 h
same,half-life,[7],> 3 h

# Reference: ChEMBL document CHEMBL1139138, “Pyrrolidine-constrained phenethylamines: The design of potent, selective, and pharmacologically efficacious dipeptidyl peptidase IV (DPP4) inhibitors from a lead-like screening hit” (Bioorg Med Chem Lett, 2007)
